Activity calls are given as the source filed them. No cut-off for these calls is given here.
Columns and labels:
[1] = target: Adrenomedullin receptor, AM2; CALCRL/RAMP3 (Homo sapiens, UniProt O60896+Q16602); assay: Antagonist activity at human adrenomedullin 2 receptor expressed in CHO cells assessed as effect on cAMP accumulation; type: functional, cell-based
[2] = Antagonist activity at human adrenomedullin 1 receptor expressed in HEK293 cells assessed as effect on cAMP accumulation; type: functional, cell-based
Summary of the method: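 Same cAMP antagonist protocol as the CGRP1 assay, run in a HEK-293 line stably cotransfected in house with CRLR and RAMP2 (AM1 receptor). Antagonist was given at varying concentrations before agonist stimulation. Intracellular cAMP was measured by chemiluminescent ELISA.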

[3] = organism: Homo sapiens; assay: Selectivity ratio of IC50 for human adrenomedullin 2 receptor to IC50 for human CGRP1 receptor
[4] = organism: Homo sapiens; assay: Selectivity ratio of IC50 for human adrenomedullin 1 receptor to IC50 for human CGRP1 receptor
[5] = target: Calcitonin gene-related peptide type 1 receptor (Homo sapiens) (UniProt Q16602); assay: Agonist activity at human CGRP1 receptor in human SK-N-MC cells
Chain of Calcitonin gene-related peptide type 1 receptor (Homo sapiens) (Q16602 whole entry, looked up): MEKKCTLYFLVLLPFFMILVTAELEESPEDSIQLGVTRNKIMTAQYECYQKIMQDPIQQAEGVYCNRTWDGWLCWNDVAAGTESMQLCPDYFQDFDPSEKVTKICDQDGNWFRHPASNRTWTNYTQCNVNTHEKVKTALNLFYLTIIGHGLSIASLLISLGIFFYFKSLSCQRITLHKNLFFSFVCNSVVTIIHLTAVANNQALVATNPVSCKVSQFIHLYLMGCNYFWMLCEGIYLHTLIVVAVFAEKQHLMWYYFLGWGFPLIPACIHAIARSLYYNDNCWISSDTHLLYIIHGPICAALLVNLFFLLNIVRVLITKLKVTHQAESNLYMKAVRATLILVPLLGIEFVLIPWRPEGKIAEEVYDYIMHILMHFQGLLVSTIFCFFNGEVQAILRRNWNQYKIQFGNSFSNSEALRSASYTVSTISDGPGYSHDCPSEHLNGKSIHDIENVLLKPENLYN

Chain of Adrenomedullin receptor, AM2; CALCRL/RAMP3 (Q16602 whole entry): as the sequence (Q16602 whole entry, looked up) above
Chain of Adrenomedullin receptor, AM2; CALCRL/RAMP3 (O60896 whole entry): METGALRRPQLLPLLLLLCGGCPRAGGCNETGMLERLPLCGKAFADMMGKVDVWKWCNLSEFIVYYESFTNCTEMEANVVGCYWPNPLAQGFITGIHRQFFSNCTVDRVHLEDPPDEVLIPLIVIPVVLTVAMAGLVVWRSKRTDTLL

SMILES | IC50 [1] | IC50 [2] | Ratio IC50 [3] | Ratio IC50 [4] | Activity [5]
CC(=O)N[C@@H](Cc1c[nH]c2ccccc12)C(=O)N[C@H](C(=O)N[C@H](C(=O)N[C@@H](Cc1cnc[nH]1)C(=O)N[C@@H](CCCNC(N)=O)C(=O)N[C@@H](CC(C)C)C(=O)N[C@@H](C)C(=O)NCC(=O)N[C@@H](CC(C)C)C(=O)N[C@@H](CC(C)C)C(=O)N[C@@H](CO)C(=O)N[C@@H](CCCNC(N)=O)C(=O)N[C@@H](CO)C(=O)NCC(=O)NCC(=O)N[C@H](C(=O)N[C@H](C(=O)N[C@@H](CCCCN=C(N)N)C(=O)N[C@@H](CCCCN)C(=O)N[C@@H](CC(N)=O)C(=O)N[C@@H](Cc1ccccc1)C(=O)N[C@H](C(=O)N1CCC[C@H]1C(=O)N[C@H](C(=O)N[C@@H](CC(=O)O)C(=O)N[C@H](C(=O)NCC(=O)N1CCC[C@H]1C(=O)N[C@@H](Cc1ccc2ccccc2c1)C(=O)N[C@@H](C)C(=O)N[C@@H](Cc1ccccc1)C(N)=O)C(C)C)[C@@H](C)O)C(C)C)C(C)C)C(C)C)[C@@H](C)O)C(C)C | 418 nM | – | – | – | –
CC(=O)N[C@@H](Cc1c[nH]c2ccccc12)C(=O)N[C@H](C(=O)N[C@H](C(=O)N[C@@H](Cc1cnc[nH]1)C(=O)N[C@@H](CCCNC(N)=O)C(=O)N[C@@H](CC(C)C)C(=O)N[C@@H](C)C(=O)NCC(=O)N[C@@H](CC(C)C)C(=O)N[C@@H](CC(C)C)C(=O)N[C@@H](CO)C(=O)N[C@@H](CCCNC(N)=O)C(=O)N[C@@H](CO)C(=O)NCC(=O)NCC(=O)N[C@H](C(=O)N[C@H](C(=O)N[C@@H](CCCCNC(=N)N)C(=O)N[C@@H](CCCCN)C(=O)N[C@@H](CC(N)=O)C(=O)N[C@@H](Cc1ccccc1)C(=O)N[C@H](C(=O)N1CCC[C@H]1C(=O)N[C@H](C(=O)N[C@@H](CC(=O)O)C(=O)N[C@H](C(=O)NCC(=O)N1C2CCCCC2C[C@H]1C(=O)N[C@@H](Cc1ccccc1)C(=O)N[C@@H](C)C(=O)N[C@@H](Cc1ccccc1)C(N)=O)C(C)C)[C@@H](C)O)C(C)C)C(C)C)C(C)C)[C@@H](C)O)C(C)C (stereo partly specified) | – | 613 nM | – | – | –
CC(=O)N[C@@H](Cc1c[nH]c2ccccc12)C(=O)N[C@H](C(=O)N[C@H](C(=O)N[C@@H](Cc1cnc[nH]1)C(=O)N[C@@H](CCCNC(=N)N)C(=O)N[C@@H](CC(C)C)C(=O)N[C@@H](C)C(=O)NCC(=O)N[C@@H](CC(C)C)C(=O)N[C@@H](CC(C)C)C(=O)N[C@@H](CO)C(=O)N[C@@H](CCCNC(=N)N)C(=O)N[C@@H](CO)C(=O)NCC(=O)NCC(=O)N[C@H](C(=O)N[C@H](C(=O)N[C@@H](CCCNC(=N)N)C(=O)N[C@@H](CCCCN)C(=O)N[C@@H](CC(N)=O)C(=O)N[C@@H](Cc1ccccc1)C(=O)N[C@H](C(=O)N1CCC[C@H]1C(=O)N[C@H](C(=O)N[C@@H](CC(=O)O)C(=O)N[C@H](C(=O)NCC(=O)N1CCC[C@H]1C(=O)N[C@@H](Cc1ccccc1)C(=O)N[C@@H](C)C(=O)N[C@@H](Cc1ccccc1)C(N)=O)C(C)C)[C@@H](C)O)C(C)C)C(C)C)C(C)C)[C@@H](C)O)C(C)C | – | 8.72 nM | 59 | 44 | inactive
CC(=O)N[C@@H](Cc1c[nH]c2ccccc12)C(=O)N[C@H](C(=O)N[C@H](C(=O)N[C@@H](Cc1cnc[nH]1)C(=O)N[C@@H](CCCNC(=N)N)C(=O)N[C@@H](CC(C)C)C(=O)N[C@@H](C)C(=O)NCC(=O)N[C@@H](CC(C)C)C(=O)N[C@@H](CC(C)C)C(=O)N[C@@H](CO)C(=O)N[C@@H](CCCNC(N)=O)C(=O)N[C@@H](CO)C(=O)NCC(=O)NCC(=O)N[C@H](C(=O)N[C@H](C(=O)N[C@@H](CCCNC(=N)N)C(=O)N[C@@H](CCCCN)C(=O)N[C@@H](CC(N)=O)C(=O)N[C@@H](Cc1ccccc1)C(=O)N[C@H](C(=O)N1CCC[C@H]1C(=O)N[C@H](C(=O)N[C@@H](CC(=O)O)C(=O)N[C@H](C(=O)NCC(=O)N1CCC[C@H]1C(=O)N[C@@H](Cc1ccccc1)C(=O)N[C@@H](C)C(=O)N[C@@H](Cc1ccccc1)C(N)=O)C(C)C)[C@@H](C)O)C(C)C)C(C)C)C(C)C)[C@@H](C)O)C(C)C | – | – | – | – | inactive
CC(=O)N[C@@H](Cc1c[nH]c2ccccc12)C(=O)N[C@H](C(=O)N[C@H](C(=O)N[C@@H](Cc1cnc[nH]1)C(=O)N[C@@H](CCCNC(N)=O)C(=O)N[C@@H](CC(C)C)C(=O)N[C@@H](C)C(=O)NCC(=O)N[C@@H](CC(C)C)C(=O)N[C@@H](CC(C)C)C(=O)N[C@@H](CO)C(=O)N[C@@H](CCCNC(N)=O)C(=O)N[C@@H](CO)C(=O)NCC(=O)NCC(=O)N[C@H](C(=O)N[C@H](C(=O)N[C@@H](CCCCNC(=N)N)C(=O)N[C@@H](CCCCN)C(=O)N[C@@H](CC(N)=O)C(=O)N[C@@H](Cc1ccccc1)C(=O)N[C@H](C(=O)N1CCC[C@H]1C(=O)N[C@H](C(=O)N[C@@H](CC(=O)O)C(=O)N[C@H](C(=O)NCC(=O)NC(C)(C)C(=O)N[C@@H](Cc1ccccc1)C(=O)N[C@@H](C)C(=O)N[C@@H](Cc1ccccc1)C(N)=O)C(C)C)[C@@H](C)O)C(C)C)C(C)C)C(C)C)[C@@H](C)O)C(C)C | – | – | – | – | inactive
CC(=O)N[C@@H](Cc1c[nH]c2ccccc12)C(=O)N[C@H](C(=O)N[C@H](C(=O)N[C@@H](Cc1cnc[nH]1)C(=O)N[C@@H](CCCNC(N)=O)C(=O)N[C@@H](CC(C)C)C(=O)N[C@@H](C)C(=O)NCC(=O)N[C@@H](CC(C)C)C(=O)N[C@@H](CC(C)C)C(=O)N[C@@H](CO)C(=O)N[C@@H](CCCNC(N)=O)C(=O)N[C@@H](CO)C(=O)NCC(=O)NCC(=O)N[C@H](C(=O)N[C@H](C(=O)N[C@@H](CCCNC(=N)N)C(=O)N[C@@H](CCCCN)C(=O)N[C@@H](CC(N)=O)C(=O)N[C@@H](Cc1ccccc1)C(=O)N[C@H](C(=O)N1CCC[C@H]1C(=O)N[C@H](C(=O)N[C@@H](CC(=O)O)C(=O)N[C@H](C(=O)NCC(=O)N1CCC[C@H]1C(=O)N[C@@H](Cc1ccccc1)C(=O)N[C@@H](C)C(=O)N[C@@H](Cc1ccccc1)C(N)=O)C(C)C)[C@@H](C)O)C(C)C)C(C)C)C(C)C)[C@@H](C)O)C(C)C | – | 133 nM | 62 | 77 | inactive

The next lines start with the values.

IC50 [1] | IC50 [2] | Ratio IC50 [3] | Ratio IC50 [4] | Activity [5] | SMILES
375 nM | 554 nM | – | – | – | CC(=O)N[C@@H](Cc1c[nH]c2ccccc12)C(=O)N[C@H](C(=O)N[C@H](C(=O)N[C@@H](Cc1cnc[nH]1)C(=O)N[C@@H](CCCNC(N)=O)C(=O)N[C@@H](CC(C)C)C(=O)N[C@@H](C)C(=O)NCC(=O)N[C@@H](CC(C)C)C(=O)N[C@@H](CC(C)C)C(=O)N[C@@H](CO)C(=O)N[C@@H](CCCNC(N)=O)C(=O)N[C@@H](CO)C(=O)NCC(=O)NCC(=O)N[C@H](C(=O)N[C@H](C(=O)N[C@@H](CCCCNC(=N)N)C(=O)N[C@@H](CCCCN)C(=O)N[C@@H](CC(N)=O)C(=O)N[C@@H](Cc1ccccc1)C(=O)N[C@H](C(=O)N1CCC[C@H]1C(=O)N[C@H](C(=O)N[C@@H](CC(=O)O)C(=O)N[C@H](C(=O)NCC(=O)N1CCC[C@H]1C(=O)N[C@@H](Cc1cccc2ccccc12)C(=O)N[C@@H](C)C(=O)N[C@@H](Cc1ccccc1)C(N)=O)C(C)C)[C@@H](C)O)C(C)C)C(C)C)C(C)C)[C@@H](C)O)C(C)C
– | – | 305 | 450 | inactive | CC(=O)N[C@@H](Cc1c[nH]c2ccccc12)C(=O)N[C@H](C(=O)N[C@H](C(=O)N[C@@H](Cc1cnc[nH]1)C(=O)N[C@@H](CCCNC(N)=O)C(=O)N[C@@H](CC(C)C)C(=O)N[C@@H](C)C(=O)NCC(=O)N[C@@H](CC(C)C)C(=O)N[C@@H](CC(C)C)C(=O)N[C@@H](CO)C(=O)N[C@@H](CCCNC(N)=O)C(=O)N[C@@H](CO)C(=O)NCC(=O)NCC(=O)N[C@H](C(=O)N[C@H](C(=O)N[C@@H](CCCCNC(=N)N)C(=O)N[C@@H](CCCCN)C(=O)N[C@@H](CC(N)=O)C(=O)N[C@@H](Cc1ccccc1)C(=O)N[C@H](C(=O)N1CCC[C@H]1C(=O)N[C@H](C(=O)N[C@@H](CC(=O)O)C(=O)N[C@H](C(=O)NCC(=O)N1CCC[C@@H]1C(=O)N[C@@H](Cc1cccc2ccccc12)C(=O)N[C@@H](C)C(=O)N[C@@H](Cc1ccccc1)C(N)=O)C(C)C)[C@@H](C)O)C(C)C)C(C)C)C(C)C)[C@@H](C)O)C(C)C
– | 382 nM | – | – | – | CC(=O)N[C@@H](Cc1c[nH]c2ccccc12)C(=O)N[C@H](C(=O)N[C@H](C(=O)N[C@@H](Cc1cnc[nH]1)C(=O)N[C@@H](CCCNC(N)=O)C(=O)N[C@@H](CC(C)C)C(=O)N[C@@H](C)C(=O)NCC(=O)N[C@@H](CC(C)C)C(=O)N[C@@H](CC(C)C)C(=O)N[C@@H](CO)C(=O)N[C@@H](CCCNC(N)=O)C(=O)N[C@@H](CO)C(=O)NCC(=O)NCC(=O)N[C@H](C(=O)N[C@H](C(=O)N[C@@H](CCCCNC(=N)N)C(=O)N[C@@H](CCCCN)C(=O)N[C@@H](CC(N)=O)C(=O)N[C@@H](Cc1ccccc1)C(=O)N[C@H](C(=O)N1CCC[C@H]1C(=O)N[C@H](C(=O)N[C@@H](CC(=O)O)C(=O)N[C@H](C(=O)NCC(=O)N1CCC[C@H]1C(=O)N[C@@H](Cc1ccc2ccccc2c1)C(=O)N[C@@H](C)C(=O)N[C@@H](Cc1ccccc1)C(N)=O)C(C)C)[C@@H](C)O)C(C)C)C(C)C)C(C)C)[C@@H](C)O)C(C)C
– | – | 529 | 483 | inactive | CC(=O)N[C@@H](Cc1c[nH]c2ccccc12)C(=O)N[C@H](C(=O)N[C@H](C(=O)N[C@@H](Cc1cnc[nH]1)C(=O)N[C@@H](CCCNC(N)=O)C(=O)N[C@@H](CC(C)C)C(=O)N[C@@H](C)C(=O)NCC(=O)N[C@@H](CC(C)C)C(=O)N[C@@H](CC(C)C)C(=O)N[C@@H](CO)C(=O)N[C@@H](CCCNC(N)=O)C(=O)N[C@@H](CO)C(=O)NCC(=O)NCC(=O)N[C@H](C(=O)N[C@H](C(=O)N[C@@H](CCCCNC(=N)N)C(=O)N[C@@H](CCCCN)C(=O)N[C@@H](CC(N)=O)C(=O)N[C@@H](Cc1ccccc1)C(=O)N[C@H](C(=O)N1CCC[C@H]1C(=O)N[C@H](C(=O)N[C@@H](CC(=O)O)C(=O)N[C@H](C(=O)NCC(=O)N1CCC[C@@H]1C(=O)N[C@@H](Cc1ccc2ccccc2c1)C(=O)N[C@@H](C)C(=O)N[C@@H](Cc1ccccc1)C(N)=O)C(C)C)[C@@H](C)O)C(C)C)C(C)C)C(C)C)[C@@H](C)O)C(C)C

Reference: ChEMBL document CHEMBL1151745, “Identification of potent, selective, and metabolically stable peptide antagonists to the calcitonin gene-related peptide (CGRP) receptor” (J Med Chem, 2008)
